For one series, the system named is Trypanosoma cruzi. As to the kind of experiment: Antitrypanosomal activity against Trypanosoma cruzi MHOM/Br/OO/Y trypomastigotes up to 100 ug/ml after 5 days.
The subject of series [1] is Trypanosoma brucei rhodesiense. As to the kind of experiment: Antitrypanosomal activity against blood stream form of Trypanosoma brucei rhodesiense STIB 900. Type of series: functional, organism-based. The method in brief:
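Bloodstream-form trypanosomes at 200 cells/100 µL were exposed for 72 h to threefold dilutions starting at 100 µg/mL, with 1% DMSO final. MIC was read microscopically as the lowest concentration with no normally shaped or motile cells. For IC50, Alamar Blue was added for a further 2 h, fluorescence was measured, and values were obtained by linear interpolation.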

Series [2] concerns Trypanosoma brucei rhodesiense. Nature of the series: Antitrypanosomal activity against blood stream form of Trypanosoma brucei rhodesiense STIB 900 at 100 ug/ml. Type of series: functional, organism-based.
For series [3], the system named is Staphylococcus epidermidis. As to the kind of experiment: Antimicrobial activity against Staphylococcus epidermis ATCC 12228 after 24 hrs by agar diffusion assay. Type of series: functional. The method in brief:
(§1)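 Overnight cultures were diluted in 0.9% NaCl and mixed into molten casein soymeal peptone agar at a final 5 × 10⁴–10⁵ CFU/mL, which was layered onto agar plates. Test substances (100 µL of 1 mg/mL in H2O) were placed in 1 cm wells. Plates were incubated at 37 °C for 24 h, and inhibition zone diameters were measured.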

The next series concerns Leishmania donovani. As to the kind of experiment: Antileishmanial activity against Leishmania donovani MHOM/ET/67/L82 infected in mouse peritoneal macrophages after 5 days.
Series [4] is described as follows: Selectivity index, ratio of IC50 for human HT29 cells to IC50 for Trypanosoma brucei rhodesiense STIB 900. It is filed as toxicity, cell-based, HT-29. To be noted: HT29 cells versus Trypanosoma brucei rhodesiense STIB 900, read-out: Ratio IC50. The method in brief: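 The index was calculated as the HT-29 IC50 divided by the T. b. rhodesiense IC50. Both IC50s came from 72 h exposures read by Alamar Blue fluorescence, with linear interpolation.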

In a further series the test system is Escherichia coli. Nature of the series: Antimicrobial activity against Escherichia coli NCTC 8196 after 24 hrs by agar diffusion assay. It is filed as functional. In outline:
as §1
(In general: A growth-free zone around the sample is the usual read-out of agar diffusion tests.)

A further series has as its system Corynebacterium xerosis. As to the kind of experiment: Antimicrobial activity against Corynebacterium xerosis ATCC 373 after 24 hrs by agar diffusion assay. Type of series: functional. In outline: as §1
Series [5] is described as follows: (§2) Cytotoxicity against human HT-29 cells. Type of series: cell-based. The following applies: human, HT-29 cells; read-out: MIC. The method in brief:
(§3)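 HT-29 cells were seeded at 5000 cells/100 µL in MEM with 10% heat-inactivated FCS at 37 °C and 5% CO2. They were exposed for 72 h to threefold dilutions starting at […], with 1% DMSO final. MIC was read microscopically, and IC50 came from Alamar Blue fluorescence after 2 h by linear interpolation.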

The test system of a further series is HT-29. The description is as §2. It is filed as cell-based. To be noted: Homo sapiens, HT-29. In outline:
as §3

Series [6] relates to Corynebacterium minutissimum. As to the kind of experiment: Antimicrobial activity against Corynebacterium minutissium ATCC 23348 after 24 hrs by agar diffusion assay. It is filed as functional. The method in brief: as §1
Another series relates to Staphylococcus aureus. As to the kind of experiment: Antimicrobial activity against Staphylococcus aureus ATCC 9144 after 24 hrs by agar diffusion assay. Type of series: functional. The method in brief:
as §1

For another series, the system named is Candida albicans. Nature of the series: Antimicrobial activity against Candida albicans ATCC 10231 after 24 hrs by agar diffusion assay. It is filed as functional. In outline: as §1

≈ marks a conversion by molar mass, not a printed value. Calls of active or inactive are those of the source. The calls are words filed in the database; no cut-off is given here.

The results in this text go back to ChEMBL document CHEMBL1150877, “Total synthesis and biological activities of (+)- and (-)-boscialin and their 1'-epimers” (J Nat Prod, 1998).

By IC50 is commonly meant the concentration needed to halve the response being measured. Read a low IC50 as greater potency. What is called MIC is the least concentration at which growth counts as inhibited.

Take `CC(=O)/C=C/[C@]1(O)[C@H](C)C[C@H](O)CC1(C)C` [EPIBOSCIALIN]: the result with Trypanosoma cruzi and in the series on Leishmania donovani was inactive. Also, the IC50 was 0.9 µg/mL (≈ 3.98 µM) in series [1], 0.9 µg/mL (≈ 3.98 µM) in series [2] and 8.5 µg/mL (≈ 37.6 µM) in the series on HT-29. The minimal inhibitory concentration (MIC) in [1] and in [2] was 3.7 µg/mL (≈ 16.3 µM) throughout. In addition, the “inhibition zone (IZ)” value in series [3] came out at 8 mm; with Escherichia coli, 1.5 mm; with Corynebacterium xerosis it was 12 mm; in [6], 20 mm; in the series with Staphylococcus aureus, 10 mm; in the series with Candida albicans it was 15.5 mm. In series [4], the selectivity ratio is 9.4. For the same compound, the MCC in [5] turned out to be 56 µg/mL.

Take `CC(=O)/C=C/[C@@]1(O)[C@@H](C)C[C@@H](O)CC1(C)C`: the outcome (in the series with Trypanosoma cruzi; in series [2]) was inactive. Moreover, the IC50 came to 18 µg/mL (≈ 79.5 µM) in [1], 77 µg/mL (≈ 340 µM) in the series with Leishmania donovani (5 d) and 17 µg/mL (≈ 75.1 µM) in the series on HT-29. Inhibition of growth in [1] (MIC) required 100 µg/mL (≈ 442 µM). In addition, the “inhibition zone (IZ)” value was 0 mm in series [3]; 1 mm in the series with Escherichia coli; 3 mm in the series with Corynebacterium xerosis; 5 mm in series [6]; 3 mm with Staphylococcus aureus; 5 mm in the series with Candida albicans. Besides, the selectivity ratio in series [4] stood at 1. In addition, the MCC in [5] is > 100 µg/mL.

In the case of `CC(=O)/C=C/[C@@]1(O)[C@H](C)C[C@H](O)CC1(C)C` [BOSCIALIN], the outcome in the series with Trypanosoma cruzi and in the series on Leishmania donovani was inactive. Besides, the concentration for half-maximal inhibition (IC50) was 1.9 µg/mL (≈ 8.4 µM) in [1], 1.9 µg/mL (≈ 8.4 µM) in series [2] and 43 µg/mL (≈ 190 µM) in the series on HT-29. Also, the MIC in [1] and in series [2] was 11 µg/mL (≈ 48.6 µM) each time. For the same compound, the “inhibition zone (IZ)” value in series [3] came to 0 mm; in the series on Escherichia coli, 1 mm; in the series on Corynebacterium xerosis it was 2 mm; in series [6] it was 9.5 mm; with Staphylococcus aureus, 2.5 mm; in the series on Candida albicans, 4 mm. For the same compound, in series [4], the selectivity ratio came out at 23. Moreover, the MCC in series [5] was > 100 µg/mL.

With `Nc1nc(N)nc(Nc2ccc([As]3SCC(CO)S3)cc2)n1` (stereo not drawn) [MELARSOPROL], the IC50 is 0.0004 µg/mL in series [1] and 3.6 µg/mL with HT-29. In addition, in series [1], the MIC worked out at 0.011 µg/mL. The selectivity ratio in [4] stood at 9000. In addition, the MCC in [5] was determined as 11 µg/mL.

Take `CC(=O)/C=C/[C@]1(O)[C@@H](C)C[C@@H](O)CC1(C)C`: the outcome (in the series on Trypanosoma cruzi; in [2]; in the series with Leishmania donovani) was inactive. For the same compound, the IC50 in [1] came out at 31 µg/mL (≈ 137 µM); in the series with HT-29 it was 8.1 µg/mL (≈ 35.8 µM). 100 µg/mL (≈ 442 µM) was the least that counted as inhibitory in series [1] (MIC). Further, the “inhibition zone (IZ)” value in series [3] was determined as 8 mm; with Escherichia coli, 2 mm; with Corynebacterium xerosis it was 13 mm; in [6], 18 mm; in the series on Staphylococcus aureus it was 10.5 mm; in the series with Candida albicans, 4.5 mm. For the same compound, the selectivity ratio in series [4] was 0.3. Moreover, the MCC in [5] came to 56 µg/mL.
